# Results reported in ChEMBL document CHEMBL4033651, “Exploration of flexible phenylpropylurea scaffold as novel cardiac myosin activators for the treatment of systolic heart failure” (Eur J Med Chem, 2017).
# What was measured:
# Rattus norvegicus [1] = assay: Positive inotropic activity in Sprague-Dawley rat heart assessed as ejection fraction at 2 to 16 ug/kg/min for 3 mins by echocardiographic analysis; format: functional
# Outline: (§1)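 Seven-week-old male Sprague-Dawley rats under 1.5 % isoflurane via nosecone. Drug given through a right internal jugular vein central line. Left ventricular fractional shortening and ejection fraction measured by echocardiography with and without sample, expressed as % increase.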
# Rattus norvegicus [2] = assay: Positive inotropic activity in Sprague-Dawley rat heart assessed as left ventricle fractional shortening at 2 to 16 ug/kg/min for 3 mins by echocardiographic analysis; format: functional; outline: as §1
# Bos taurus = species: Bos taurus; assay: Activation of actin-stimulated bovine cardiac myosin S1 fragment ATPase activity in sarcomere at 10 uM after 10 mins by spectrophotometric analysis
# Outline: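 Bovine cardiac S1 myosin with actin thin filament complex at pCa 6.5, in 20 mM Tris HCl pH 7.5, 15 mM KCl, 6 mM MgCl2, 1 mM ATP. Compound at 10 μM, 10 min at room temperature. Stopped with Cytophos reagent; liberated phosphate read at 650 nm. % activity calculated relative to DMSO negative control, blank-corrected.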
# Oryctolagus cuniculus = species: Oryctolagus cuniculus; assay: Activation of actin-stimulated rabbit psoas skeletal muscle myosin S1 fragment ATPase activity at 100 uM after 10 mins by spectrophotometric analysis
# Outline: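 Rabbit skeletal S1 myosin with actin thin filament complex at pCa 6.5, in 20 mM Tris HCl pH 7.5, 15 mM KCl, 6 mM MgCl2, 1 mM ATP. Compound at single 100 uM dose, 10 min at room temperature. Cytophos stop; phosphate read at 650 nm. % activity versus blank-corrected DMSO control.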
# Gallus gallus = species: Gallus gallus; assay: Activation of actin-stimulated chicken gizzard smooth muscle myosin S1 fragment ATPase activity at 100 uM after 10 mins by spectrophotometric analysis
# Outline: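 Chicken gizzard smooth muscle S1 myosin with actin plus tropomyosin at pCa 6.5, in 20 mM Tris HCl pH 7.5, 15 mM KCl, 6 mM MgCl2, 1 mM ATP. Compound at single 100 uM dose, 10 min at room temperature. Cytophos stop; phosphate read at 650 nm. % activity versus blank-corrected DMSO control.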
# Rattus norvegicus [3] = assay: Positive inotropic activity in Sprague-Dawley rat heart assessed as left ventricular posterior wall thickness end diastole at 8 ug/kg/min for 3 mins by echocardiographic analysis (reference value: 0.88 to 1.54 mm); format: functional
# Outline: (§2)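 Male Sprague-Dawley rats, seven weeks old, anaesthetised with 1.5 % isoflurane given by nosecone. Compound infused through the right internal jugular vein, used as a central venous line. Left ventricular dimensions measured by echocardiography.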
# Rattus norvegicus [4] = assay: Positive inotropic activity in Sprague-Dawley rat heart assessed as heart rate at 4 ug/kg/min for 3 mins by echocardiographic analysis (reference value: 281 to 347 bpm); format: functional
# Rattus norvegicus [5] = assay: Effect on hemodynamic parameters in Sprague-Dawley rat heart assessed as end-systolic pressure at 4 ug/kg/min (reference value: 94.65 to 97.85 mmHg); format: functional
# Rattus norvegicus [6] = assay: Positive inotropic activity in Sprague-Dawley rat heart assessed as ejection fraction at 16 ug/kg/min for 3 mins by echocardiographic analysis (reference value: 67.16 to 85.81%); format: functional; outline: as §1
# Rattus norvegicus [7] = assay: Positive inotropic activity in Sprague-Dawley rat heart assessed as left ventricular posterior wall thickness end systole at 8 ug/kg/min for 3 mins by echocardiographic analysis (reference value: 2.07 to 2.46 mm); format: functional; outline: as §2
# Rattus norvegicus [8] = assay: Positive inotropic activity in Sprague-Dawley rat heart assessed as ejection fraction at 4 ug/kg/min for 3 mins by echocardiographic analysis (reference value: 67.16 to 85.81%); format: functional; outline: as §1
# Rattus norvegicus [9] = assay: Effect on hemodynamic parameters in Sprague-Dawley rat heart assessed as end-diastolic pressure at 4 ug/kg/min (reference value: 7.68 to 9.83 mmHg); format: functional
# Rattus norvegicus [10] = assay: Positive inotropic activity in Sprague-Dawley rat heart assessed as heart rate at 8 ug/kg/min for 3 mins by echocardiographic analysis (reference value: 281 to 347 bpm); format: functional
# Rattus norvegicus [11] = assay: Positive inotropic activity in Sprague-Dawley rat heart assessed as left ventricular internal diameter end diastole at 16 ug/kg/min for 3 mins by echocardiographic analysis (reference value: 5.66 to 7.80 mm); format: functional
# Rattus norvegicus [12] = assay: Effect on hemodynamic parameters in Sprague-Dawley rat heart assessed as dPdT min at 8 ug/kg/min (reference value: -5462 to -4611 mmHg/s); format: functional
# Rattus norvegicus [13] = assay: Positive inotropic activity in Sprague-Dawley rat heart assessed as fractional shortening at 8 ug/kg/min for 3 mins by echocardiographic analysis (reference value: 38.60 to 55.81%); format: functional; outline: as §1
# Rattus norvegicus [14] = assay: Effect on hemodynamic parameters in Sprague-Dawley rat heart assessed as heart rate at 8 ug/kg/min (reference value: 260 to 322 bpm); format: functional
# Rattus norvegicus [15] = assay: Positive inotropic activity in Sprague-Dawley rat heart assessed as fractional shortening at 16 ug/kg/min for 3 mins by echocardiographic analysis (reference value: 38.60 to 55.81%); format: functional; outline: as §1
# Rattus norvegicus [16] = assay: Positive inotropic activity in Sprague-Dawley rat heart assessed as left ventricular internal diameter end diastole at 8 ug/kg/min for 3 mins by echocardiographic analysis (reference value: 5.66 to 7.80 mm); format: functional; outline: as §2
# Rattus norvegicus [17] = assay: Positive inotropic activity in Sprague-Dawley rat heart assessed as left ventricular posterior wall thickness end systole at 4 ug/kg/min for 3 mins by echocardiographic analysis (reference value: 2.07 to 2.46 mm); format: functional; outline: as §2
# Rattus norvegicus [18] = assay: Positive inotropic activity in Sprague-Dawley rat heart assessed as left ventricular posterior wall thickness end diastole at 16 ug/kg/min for 3 mins by echocardiographic analysis (reference value: 0.88 to 1.54 mm); format: functional; outline: as §2
# Rattus norvegicus [19] = assay: Positive inotropic activity in Sprague-Dawley rat heart assessed as left ventricular posterior wall thickness end diastole at 4 ug/kg/min for 3 mins by echocardiographic analysis (reference value: 0.88 to 1.54 mm); format: functional; outline: as §2
# Rattus norvegicus [20] = assay: Effect on hemodynamic parameters in Sprague-Dawley rat heart assessed as heart rate at 4 ug/kg/min (reference value: 260 to 322 bpm); format: functional
# Rattus norvegicus [21] = assay: Effect on hemodynamic parameters in Sprague-Dawley rat heart assessed as dPdT max at 8 ug/kg/min (reference value: 4162 to 5214 mmHg/s); format: functional
# Rattus norvegicus [22] = assay: Positive inotropic activity in Sprague-Dawley rat heart assessed as left ventricular internal diameter end diastole at 4 ug/kg/min for 3 mins by echocardiographic analysis (reference value: 5.66 to 7.80 mm); format: functional; outline: as §2
# Rattus norvegicus [23] = assay: Effect on hemodynamic parameters in Sprague-Dawley rat heart assessed as dPdT min at 4 ug/kg/min (reference value: -5462 to -4898 mmHg/s); format: functional
# Rattus norvegicus [24] = assay: Positive inotropic activity in Sprague-Dawley rat heart assessed as fractional shortening at 4 ug/kg/min for 3 mins by echocardiographic analysis (reference value: 38.60 to 55.81%); format: functional; outline: as §1
# Rattus norvegicus [25] = assay: Effect on hemodynamic parameters in Sprague-Dawley rat heart assessed as end-systolic pressure at 8 ug/kg/min (reference value: 87.48 to 97.85 mmHg); format: functional
# Rattus norvegicus [26] = assay: Effect on hemodynamic parameters in Sprague-Dawley rat heart assessed as end-diastolic pressure at 8 ug/kg/min (reference value: 7.68 to 9.83 mmHg); format: functional
# Rattus norvegicus [27] = assay: Positive inotropic activity in Sprague-Dawley rat heart assessed as left ventricular posterior wall thickness end systole at 16 ug/kg/min for 3 mins by echocardiographic analysis (reference value: 2.07 to 2.46 mm); format: functional; outline: as §2
# Rattus norvegicus [28] = assay: Positive inotropic activity in Sprague-Dawley rat heart assessed as ejection fraction at 8 ug/kg/min for 3 mins by echocardiographic analysis (reference value: 67.16 to 85.81%); format: functional; outline: as §1
# Rattus norvegicus [29] = assay: Effect on hemodynamic parameters in Sprague-Dawley rat heart assessed as dPdT max at 4 ug/kg/min (reference value: 4985 to 5214 mmHg/s); format: functional
# Rattus norvegicus [30] = assay: Positive inotropic activity in Sprague-Dawley rat heart assessed as heart rate at 16 ug/kg/min for 3 mins by echocardiographic analysis (reference value: 281 to 347 bpm); format: functional
# [31] = Stability of the compound after 3 months by TLC analysis; format: physicochemical; settings: 2191.5 h
# [32] = Solubility of the compound in water; format: physicochemical; settings: buffer
# Outline: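 Final solution concentration measured by HPLC against three standards of known concentration.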
structure (smiles),measurement,setting,value
CN(CCCc1ccccc1)C(=O)N(C)CCc1ccccc1,Activity,Rattus norvegicus [1],3.41%
same,Activity,Rattus norvegicus [2],5.74%
same,Activity,Bos taurus,72.4%
c1ccc(CCCCNCCCc2ccccc2)cc1,Activity,Bos taurus,11.9%
O=C(NCCCC1CCCCC1)NCCC1CCCCC1,Activity,Bos taurus,44.4%
O=C(NCCCCc1ccccc1)NCCN1CCOCC1,Activity,Bos taurus,42.7%
O=C(NCCCc1ccccc1)NCCc1cccs1,Activity,Bos taurus,29.6%
O=C(NCCCc1ccccc1)NCc1cccs1,Activity,Bos taurus,47.6%
O=C(NCCCc1ccccc1)NCC1CCCCC1,Activity,Bos taurus,60.2%
O=C(NCCCc1ccccc1)NCCc1ccccc1,Activity,Oryctolagus cuniculus,-2.1%
same,Activity,Gallus gallus,-4.7%
same,Activity,Rattus norvegicus [1],12.15%
same,Activity,Rattus norvegicus [2],18.9%
same,Activity,Bos taurus,51.1%
O=C(NCCCc1ccccc1)N1CCCC1c1ccccc1 (stereo unspecified),Activity,Bos taurus,32.4%
O=C(CCCCc1ccccc1)NCCc1ccccc1,Activity,Bos taurus,39.1%
O=C(NCCCc1ccccc1)N1CCCC(c2ccccc2)C1 (stereo unspecified),Activity,Bos taurus,35.2%
O=C(NCCCc1ccccc1)NCCN1CCOCC1,Activity,Oryctolagus cuniculus,-5.3%
same,Activity,Gallus gallus,3.1%
same,Activity,Rattus norvegicus [1],15.65%
same,Activity,Rattus norvegicus [2],24.79%
same,Activity,Bos taurus,44%
O=S(=O)(NCCCc1ccccc1)NCCc1ccccc1,Activity,Bos taurus,32.1%
O=C(NCCCN1CCOCC1)NCCc1ccccc1,Activity,Bos taurus,32.9%
c1ccc(CCCCCNCCc2ccccc2)cc1,Activity,Bos taurus,1.6%
S=C(NCCCc1ccccc1)NCCc1ccccc1,Activity,Bos taurus,10.3%
O=C(NCCCc1ccccc1)NCCc1ccccn1,Activity,Bos taurus,30%
O=C(NCCCc1ccccc1)NCc1ccco1,Activity,Bos taurus,36.7%
O=C(NCCCn1ccnc1)NCCc1ccccc1,Activity,Bos taurus,32.6%
O=C(NCCc1ccccc1)N1CCN(c2ccccc2)CC1,Activity,Bos taurus,36.6%
CC(CCc1ccc(O)cc1)NCCc1ccc(O)c(O)c1 (stereo unspecified) [DOBUTAMINE],Activity,Rattus norvegicus [3],1.36 mm
same,Activity,Rattus norvegicus [4],393 bpm
same,Activity,Rattus norvegicus [5],96.65 mmHg
same,Activity,Rattus norvegicus [6],98.65%
same,Activity,Rattus norvegicus [7],3.08 mm
same,Activity,Rattus norvegicus [8],93.42%
same,Activity,Rattus norvegicus [9],9.38 mmHg
same,Activity,Rattus norvegicus [10],416 bpm
same,Activity,Rattus norvegicus [11],6.68 mm
same,Activity,Rattus norvegicus [12],-4368 mmHg/s
same,Activity,Rattus norvegicus [13],75.91%
same,Activity,Rattus norvegicus [14],309 bpm
same,Activity,Rattus norvegicus [15],82.57%
same,Activity,Rattus norvegicus [16],6.93 mm
same,Activity,Rattus norvegicus [17],2.93 mm
same,Activity,Rattus norvegicus [18],1.16 mm
same,Activity,Rattus norvegicus [19],1.06 mm
same,Activity,Rattus norvegicus [20],270 bpm
same,Activity,Rattus norvegicus [21],9314 mmHg/s
same,Activity,Rattus norvegicus [22],6.98 mm
same,Activity,Rattus norvegicus [23],-4936 mmHg/s
same,Activity,Rattus norvegicus [24],68.11%
same,Activity,Rattus norvegicus [25],103.12 mmHg
same,Activity,Rattus norvegicus [26],7.68 mmHg
same,Activity,Rattus norvegicus [27],3.59 mm
same,Activity,Rattus norvegicus [28],96.79%
same,Activity,Rattus norvegicus [29],6073 mmHg/s
same,Activity,Rattus norvegicus [30],421 bpm
O=C(NCCCc1ccccc1)NCc1ccc2[nH]ccc2c1,Activity,Bos taurus,37.2%
O=C(NCCCc1ccccc1)NCC1CCOCC1,Activity,Oryctolagus cuniculus,4.4%
same,Activity,Gallus gallus,5.1%
same,Activity,Rattus norvegicus [1],13.1%
same,Activity,Rattus norvegicus [2],20.5%
same,Activity,Bos taurus,81.4%
Cc1ccc2c(c1)C(=O)[C@]1(O)CCN(c3ccccc3)C1=N2,Activity,Oryctolagus cuniculus,-50.7%
same,Activity,Gallus gallus,-35.7%
O=C(NCCCC1CCCCC1)NCCc1ccccc1,Activity,Bos taurus,37.9%
O=C(NCCCc1ccccc1)NCCCc1ccccc1,Activity,Bos taurus,45.5%
O=C(NCCCc1ccccc1)NCCc1ccco1,Activity,Bos taurus,30.6%
O=C(COCCc1ccccc1)COCc1ccccc1,Stability,[31],Unstable
same,Activity,Bos taurus,42.9%
O=C(NCCCc1ccccc1)NC1CCCCC1,Activity,Bos taurus,20.3%
O=C(NCCCc1ccccc1)NCCC1CCCCC1,Activity,Bos taurus,61.4%
O=C(NCCCc1ccccc1)Nc1ccccc1,Activity,Bos taurus,46.2%
O=C(NCCc1ccccc1)N1CCC(c2ccccc2)CC1,solubility,[32],Insoluble
same,Activity,Bos taurus,46.6%
O=C(NCCCc1ccccc1)NC1Cc2ccccc2C1,solubility,[32],Insoluble
same,Activity,Bos taurus,61.9%
O=C(NCCCc1ccccc1)N1CCCCC1c1ccccc1 (stereo unspecified),Activity,Rattus norvegicus [1],9.26%
same,Activity,Rattus norvegicus [2],13.32%
same,Activity,Bos taurus,73%
